Data reported in ChEMBL document CHEMBL4706664, “Rational drug design of 6-substituted 4-anilino-2-phenylpyrimidines for exploration of novel ABCG2 binding site” (Eur J Med Chem, 2021).

How the values were obtained:
[1] = molecular target: T1, Broad substrate specificity ATP-binding cassette transporter ABCG2 (Homo sapiens, UniProt Q9UNQ0); test: Inhibition of ABCG2 (unknown origin) expressed in MDCK-II cells assessed as reduction in pheophorbide A efflux measured after 2 hrs by flow cytometry; assay type: cell-based
T1 sequence (Q9UNQ0 whole entry): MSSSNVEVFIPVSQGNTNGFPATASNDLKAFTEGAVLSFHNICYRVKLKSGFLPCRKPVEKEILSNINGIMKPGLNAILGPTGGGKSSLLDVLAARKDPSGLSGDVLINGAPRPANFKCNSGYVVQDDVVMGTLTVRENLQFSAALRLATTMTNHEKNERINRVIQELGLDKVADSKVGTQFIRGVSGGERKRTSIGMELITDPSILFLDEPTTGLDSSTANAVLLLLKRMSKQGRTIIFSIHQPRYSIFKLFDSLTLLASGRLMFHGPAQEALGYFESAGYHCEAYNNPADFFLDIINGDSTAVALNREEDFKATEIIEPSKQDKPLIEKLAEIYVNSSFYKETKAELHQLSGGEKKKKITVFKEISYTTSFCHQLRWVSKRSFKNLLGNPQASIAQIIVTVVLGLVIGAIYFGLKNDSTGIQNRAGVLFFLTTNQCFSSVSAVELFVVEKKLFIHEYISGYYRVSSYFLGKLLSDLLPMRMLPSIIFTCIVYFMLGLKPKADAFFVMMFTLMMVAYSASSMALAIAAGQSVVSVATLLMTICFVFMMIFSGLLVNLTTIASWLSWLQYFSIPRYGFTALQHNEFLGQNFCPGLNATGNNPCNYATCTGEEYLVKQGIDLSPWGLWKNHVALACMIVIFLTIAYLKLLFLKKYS
Procedure, shortened: (§1)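 Pheophorbide A accumulation in MDCK II BCRP cells, about 45,000 cells/well in Krebs-HEPES buffer pH 7.4. Compound dilutions were prepared at 0.316–100 µM, and 20 µL of 5 µM pheophorbide A was added. Incubated 2 h at 37 °C, 5% CO2. Fluorescence read by flow cytometry (ex 488 nm, em 695/50 nm). IC50 and Imax are mean ± SEM of at least three independent experiments.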

[2] = Cytotoxicity against ABCB1 over expressing human A2780 ADR cells assessed as reduction in cell viability measured after 72 hrs by MTT assay; assay type: ADME, cell-based; details: ABCB1 overexpressing A2780 ADR cells
Procedure, shortened: (§2)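 MTT cell viability. Compound dilution series prepared in culture medium at 3.16 µM to 1 mM (dilution stock; added 20 µL to 180 µL cells). Seeding per well: MDCK II and MDCK II BCRP 2000, A2780 and A2780/ADR 8000, H69AR 20,000. Incubated 72 h, 37 °C, 5% CO2. MTT 5 mg/mL added for 60 min, formazan dissolved in DMSO, absorbance 570 nm (690 nm background). Medium = 100%, 10% DMSO = 0% viability. GI50 by four-parameter logistic fit. Mean ± SEM of at least three independent experiments.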

[3] = Cytotoxicity against ABCG2 overexpressing MDCK-II cells assessed as reduction in cell viability measured after 72 hrs by MTT assay; assay type: ADME, cell-based, Canis lupus familiaris; details: dog; procedure, shortened: as §2
ABCG2 [4] = molecular target: T2, ABCG2 (Homo sapiens, UniProt Q9UNQ0); test: Inhibition of ABCG2 (unknown origin) expressed in MDCK-II cells assessed as reduction in pheophorbide A efflux measured after 2 hrs by flow cytometry relative to Ko143; assay type: cell-based; details: MDCK-II cells expressing ABCG2, probe pheophorbide A, read-out: Imax; procedure, shortened: as §1
T2 sequence (Q9UNQ0 whole entry): T1 sequence (Q9UNQ0 whole entry)

[5] = Cytotoxicity against ABCB1 over expressing human A2780 cells assessed as reduction in cell viability measured after 72 hrs by MTT assay; assay type: ADME, cell-based; details: in the assay text read “human A2780 cells” for “ABCB1 over expressing human A2780 cells”; procedure, shortened: as §2
[6] = Cytotoxicity against ABCC1 over expressing human NCI-H69AR cells assessed as reduction in cell viability measured after 72 hrs by MTT assay; assay type: ADME, cell-based; details: ABCC1 overexpressing NCI-H69AR cells; procedure, shortened: as §2
ABCC1 = ABCC1 (Homo sapiens, UniProt P33527); test: Inhibition of ABCC1 (unknown origin) expressed in human NCI-H69AR cells assessed as reduction in calcein AM efflux at 10 uM preincubated for 30 mins followed by calcein AM addition and measured at 60 secs interval for 1 hr by fluorescence assay relative to control; assay type: cell-based; details: NCI-H69AR cells expressing ABCC1, probe calcein AM, time 90 min
[7] = Cytotoxicity against wild-type MDCK-II cells assessed as reduction in cell viability measured after 72 hrs by MTT assay; assay type: cell-based, Canis lupus familiaris; details: dog; procedure, shortened: as §2
ABCB1 = ABCB1 (Homo sapiens, UniProt P08183); test: Inhibition of ABCB1 (unknown origin) expressed in human A2780 ADR cells assessed as reduction in calcein AM efflux at 10 uM preincubated for 30 mins followed by calcein AM addition and measured at 60 secs interval for 1 hr by fluorescence assay relative to control; assay type: cell-based; details: A2780 ADR cells expressing ABCB1, probe calcein AM, time 90 min
Procedure, shortened: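 Calcein AM accumulation in A2780/ADR cells (30,000/well, Krebs-HEPES buffer pH 7.4). Cells preincubated with compound 30 min at 37 °C, 5% CO2. Screening at 10 µM.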

[8] = molecular target: ATP-dependent translocase ABCB1 (Homo sapiens, UniProt P08183); test: Inhibition of ABCB1 (unknown origin) expressed in human A2780 ADR cells assessed as reduction in calcein AM efflux preincubated for 30 mins followed by calcein AM addition and measured at 60 secs interval for 1 hr by fluorescence assay; assay type: cell-based
Procedure, shortened: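 Calcein AM accumulation in A2780/ADR cells (30,000/well, Krebs-HEPES buffer pH 7.4). Cells preincubated with compound 30 min at 37 °C, 5% CO2. Then 20 µL of 3.125 µM calcein AM added. Fluorescence (ex 485/em 520 nm) read every 60 s for 1 h. […] Screening at 10 µM.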

ABCG2 [9] = test: Therapeutic index, ratio of GI50 for cytotoxicity against ABCG2 overexpressing MDCK-II cells to IC50 for inhibition of ABCG2 (unknown origin) expressed in MDCK-II cells; details: dog
[10] = Cytotoxicity against human A2780 cells assessed as reduction in cell viability measured after 72 hrs by MTT assay

Chain of ABCC1 (P33527 whole entry): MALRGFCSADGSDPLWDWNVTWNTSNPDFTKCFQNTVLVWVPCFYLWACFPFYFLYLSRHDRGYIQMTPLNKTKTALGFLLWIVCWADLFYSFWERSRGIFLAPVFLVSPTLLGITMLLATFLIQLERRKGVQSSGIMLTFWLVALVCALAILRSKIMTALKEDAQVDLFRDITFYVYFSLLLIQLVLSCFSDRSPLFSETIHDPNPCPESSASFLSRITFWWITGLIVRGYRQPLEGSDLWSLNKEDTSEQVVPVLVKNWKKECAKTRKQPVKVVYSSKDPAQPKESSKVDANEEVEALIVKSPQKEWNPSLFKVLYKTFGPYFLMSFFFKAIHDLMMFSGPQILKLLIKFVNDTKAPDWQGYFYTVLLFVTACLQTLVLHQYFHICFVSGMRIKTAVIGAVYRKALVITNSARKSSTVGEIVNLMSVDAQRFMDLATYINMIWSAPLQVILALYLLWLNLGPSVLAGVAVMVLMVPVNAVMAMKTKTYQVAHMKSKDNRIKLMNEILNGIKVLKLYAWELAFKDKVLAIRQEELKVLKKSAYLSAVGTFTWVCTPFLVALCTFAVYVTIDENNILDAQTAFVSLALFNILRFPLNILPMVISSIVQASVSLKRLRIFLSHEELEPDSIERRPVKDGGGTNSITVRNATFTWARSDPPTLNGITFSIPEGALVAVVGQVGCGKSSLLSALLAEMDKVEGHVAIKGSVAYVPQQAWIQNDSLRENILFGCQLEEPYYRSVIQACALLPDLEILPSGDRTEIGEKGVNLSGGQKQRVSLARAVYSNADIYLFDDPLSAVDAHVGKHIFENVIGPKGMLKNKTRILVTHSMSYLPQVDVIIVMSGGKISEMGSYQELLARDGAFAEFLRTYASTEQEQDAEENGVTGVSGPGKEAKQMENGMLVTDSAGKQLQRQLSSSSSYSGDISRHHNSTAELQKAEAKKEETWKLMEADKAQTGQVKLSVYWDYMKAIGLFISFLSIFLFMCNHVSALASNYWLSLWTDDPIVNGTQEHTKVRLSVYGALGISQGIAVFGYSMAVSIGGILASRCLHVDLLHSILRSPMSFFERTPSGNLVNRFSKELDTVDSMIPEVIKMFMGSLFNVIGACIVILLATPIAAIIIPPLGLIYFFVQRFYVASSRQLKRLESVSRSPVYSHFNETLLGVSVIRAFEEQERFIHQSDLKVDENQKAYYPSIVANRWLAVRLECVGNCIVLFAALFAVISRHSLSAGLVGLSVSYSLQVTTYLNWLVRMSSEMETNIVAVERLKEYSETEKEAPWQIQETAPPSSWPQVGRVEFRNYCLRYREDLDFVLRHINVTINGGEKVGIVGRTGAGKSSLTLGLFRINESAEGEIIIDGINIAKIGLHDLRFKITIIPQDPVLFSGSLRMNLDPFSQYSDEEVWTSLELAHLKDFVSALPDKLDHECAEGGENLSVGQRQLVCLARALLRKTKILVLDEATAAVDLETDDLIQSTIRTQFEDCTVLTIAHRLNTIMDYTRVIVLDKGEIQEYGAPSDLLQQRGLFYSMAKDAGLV
Chain of ABCB1 (P08183 whole entry): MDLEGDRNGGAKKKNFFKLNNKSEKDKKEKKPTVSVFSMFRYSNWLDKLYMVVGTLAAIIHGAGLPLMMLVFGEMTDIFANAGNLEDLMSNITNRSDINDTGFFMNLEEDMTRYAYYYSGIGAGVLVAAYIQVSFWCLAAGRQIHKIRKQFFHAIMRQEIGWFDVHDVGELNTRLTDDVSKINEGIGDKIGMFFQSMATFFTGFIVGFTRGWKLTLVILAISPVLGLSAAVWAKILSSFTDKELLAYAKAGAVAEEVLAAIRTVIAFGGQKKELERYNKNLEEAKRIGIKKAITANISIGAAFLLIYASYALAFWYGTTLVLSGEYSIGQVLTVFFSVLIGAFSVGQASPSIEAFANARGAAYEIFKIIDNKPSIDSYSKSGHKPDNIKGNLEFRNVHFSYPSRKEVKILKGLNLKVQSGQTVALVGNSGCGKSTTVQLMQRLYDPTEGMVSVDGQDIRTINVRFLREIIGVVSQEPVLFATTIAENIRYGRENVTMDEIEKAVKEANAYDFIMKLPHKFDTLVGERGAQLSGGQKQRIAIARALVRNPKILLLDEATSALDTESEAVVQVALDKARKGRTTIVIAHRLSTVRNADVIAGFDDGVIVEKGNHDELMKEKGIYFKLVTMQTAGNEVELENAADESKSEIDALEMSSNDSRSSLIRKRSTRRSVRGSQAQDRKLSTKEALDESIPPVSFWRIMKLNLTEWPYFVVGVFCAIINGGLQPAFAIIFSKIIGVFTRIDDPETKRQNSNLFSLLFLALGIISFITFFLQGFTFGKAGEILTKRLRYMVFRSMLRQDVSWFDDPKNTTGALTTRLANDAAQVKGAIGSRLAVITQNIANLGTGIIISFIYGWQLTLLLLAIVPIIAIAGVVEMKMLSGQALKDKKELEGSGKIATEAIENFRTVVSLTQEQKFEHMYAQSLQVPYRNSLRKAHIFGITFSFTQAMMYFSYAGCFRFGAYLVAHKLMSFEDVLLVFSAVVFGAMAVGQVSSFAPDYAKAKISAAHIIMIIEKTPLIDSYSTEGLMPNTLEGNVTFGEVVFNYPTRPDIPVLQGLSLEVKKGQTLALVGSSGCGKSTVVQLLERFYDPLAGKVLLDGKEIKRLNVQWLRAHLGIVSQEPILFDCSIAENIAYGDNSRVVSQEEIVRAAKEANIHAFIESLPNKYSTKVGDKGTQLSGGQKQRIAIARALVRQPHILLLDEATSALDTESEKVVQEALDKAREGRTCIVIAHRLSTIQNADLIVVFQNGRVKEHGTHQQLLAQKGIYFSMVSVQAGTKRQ
Chain of ATP-dependent translocase ABCB1 (P08183 whole entry): as above

| Structure (SMILES) | IC50 [1] [µM] | Emax at 2 h (ABCG2 [4]) [%] | inhibition at 1 h, 10 µM (ABCC1) [%] | inhibition at 1 h, 10 µM (ABCB1) [%] | IC50 ([8]; read-out: IC50) [µM] | IC50 ([8]; a2780 adr) | GI50 at 72 h [2] [µM] | GI50 at 72 h [3] [µM] | GI50 at 72 h [5] [µM] | GI50 at 72 h [6] [µM] | GI50 at 72 h [7] [µM] | selectivity ratio (ABCG2 [9]) | GI50 at 72 h [10] [µM] |
| --- | --- | --- | --- | --- | --- | --- | --- | --- | --- | --- | --- | --- | --- |
| N#Cc1ccc(Nc2cc(Nc3ccc(O)cc3)nc(-c3ccccc3)n2)cc1 | 0.387 | 76 | > 20 | > 20 | 4.54 | – | 9.21 | 5.15 | 8.02 | 13.7 | 5.3 | – | – |
| N#Cc1ccc(Nc2cc(NCc3ccccn3)nc(-c3ccccc3)n2)cc1 | 0.21 | 88 | – | > 20 | 3.4 | – | – | 8.56 | – | – | 9.44 | 40.8 | – |
| N#Cc1ccc(Nc2cc(NCc3cccnc3)nc(-c3ccccc3)n2)cc1 | 0.373 | 91 | > 20 | > 20 | 5.41 | – | – | 5.54 | – | – | 7.47 | 14.9 | – |
| N#Cc1ccc(Nc2cc(Nc3cccc(O)c3)nc(-c3ccccc3)n2)cc1 | 0.608 | 66 | > 20 | > 20 | 3.52 | – | 5.91 | 5.12 | 3.55 | 11 | 5.24 | – | – |
| N#Cc1ccc(Nc2cc(NCc3ccncc3)nc(-c3ccccc3)n2)cc1 | 0.435 | 78 | – | > 20 | 4.26 | – | – | 10 | – | – | 10.7 | 23.1 | – |
| CCCNc1cc(Nc2ccc(C#N)cc2)nc(-c2ccccc2)n1 | 0.293 | 89 | > 20 | > 20 | 5.9 | – | 12.3 | 6.56 | – | 23 | 8.34 | – | 15.1 |
| CC(C)Nc1cc(Nc2ccc(C#N)cc2)nc(-c2ccccc2)n1 | 0.763 | 101 | > 20 | > 20 | 6.42 | – | 8.09 | 5.06 | – | 21.4 | 5.58 | – | 13.3 |
| N#Cc1ccc(Nc2cc(NCc3ccccc3)nc(-c3ccccc3)n2)cc1 | 0.283 | 99 | – | > 20 | 4.47 | – | – | 10.7 | – | – | 4.19 | 38 | – |
| CCc1c2c(nc3ccc(O)cc13)-c1cc3c(c(=O)n1C2)COC(=O)[C@]3(O)CC [7-ETHYL-10-HYDROXYCAMPTOTHECIN] | – | – | – | – | – | – | – | – | – | – | 0.139 | – | – |
| CCCCNc1cc(Nc2ccc(C#N)cc2)nc(-c2ccccc2)n1 | 0.5 | 73 | – | > 20 | 6.62 | – | – | 6.08 | – | – | 8.32 | 12.2 | – |
| N#Cc1ccc(Nc2cc(-c3ccccc3)nc(-c3ccccc3)n2)cc1 | 4.41 | 100 | – | – | – | Not Active | – | 21.9 | – | – | 25.1 | 4.96 | – |

Continued, in another order:

| IC50 [1] [µM] | Emax at 2 h (ABCG2 [4]) [%] | inhibition at 1 h, 10 µM (ABCC1) [%] | inhibition at 1 h, 10 µM (ABCB1) [%] | IC50 ([8]; read-out: IC50) [µM] | IC50 ([8]; a2780 adr) | Structure (SMILES) | GI50 at 72 h [2] [µM] | GI50 at 72 h [3] [µM] | GI50 at 72 h [5] [µM] | GI50 at 72 h [6] [µM] | GI50 at 72 h [7] [µM] | selectivity ratio (ABCG2 [9]) | GI50 at 72 h [10] [µM] |
| --- | --- | --- | --- | --- | --- | --- | --- | --- | --- | --- | --- | --- | --- |
| 0.189 | – | – | – | – | – | N#Cc1ccc(Nc2ccnc(-c3ccccc3)n2)cc1 | – | – | – | – | – | – | – |
| 0.096 | 61 | – | – | – | Not Active | N#Cc1ccc(Nc2cc(NCCCc3ccccc3)nc(-c3ccccc3)n2)cc1 | – | 3.64 | – | – | 5.03 | 38.4 | – |
| 0.141 | 68 | – | > 20 | 25.9 | – | CNc1cc(Nc2ccc(C#N)cc2)nc(-c2ccccc2)n1 | – | 25 | – | – | 34.1 | 180 | – |
| 0.147 | 61 | – | – | – | Not Active | N#Cc1ccc(Nc2cc(NCCCCc3ccccc3)nc(-c3ccccc3)n2)cc1 | – | 9.48 | – | – | 10.6 | 65 | – |
| 0.133 | 60 | – | > 20 | 6.75 | – | N#Cc1ccc(Nc2cc(Nc3ccc(C#N)cc3)nc(-c3ccccc3)n2)cc1 | – | 7.78 | – | – | 7.09 | 58.7 | – |
| 0.169 | 84 | – | > 20 | 5.38 | – | N#Cc1ccc(Nc2cc(Nc3ccccc3)nc(-c3ccccc3)n2)cc1 | – | 4.05 | – | – | 4.95 | 24 | – |
| 0.189 | 87 | – | – | – | – | Cc1cc(Nc2ccc(C#N)cc2)nc(-c2ccccc2)n1 | – | – | – | – | – | – | – |
